In the RNAGym collection of RNA variant scans (doi:10.1002/anie.201605470) one finds self-cleavage data, which are given here for 48 variants.

First the molecules themselves.
B1: Osa-1-4 twister ribozyme (parent)
chain: CCGCCUAACACUGCCAAUGCCGGUCCCAAGCCCGGAUAAAAGUGGAGGGGGCGG

In this data set the parent is B1. Kind of data set: self-cleavage, relative activity (ratio to wild type); higher = more cleavage; co-transcriptional. The method, boiled down:
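In vitro transcription at 37 °C for 2 h allowed the twister ribozyme to cleave itself as it was made. Its 54-nucleotide Oryza sativa template had been synthesised with 97 % wild-type base and 1 % of each other base at the 48 positions downstream of the cleavage site. A template-switching oligonucleotide was used for reverse transcription, followed by PCR amplification and deep sequencing. Whether reads carried upstream sequence set the cleavage status, and relative activity is the fraction cleaved normalised to wild type.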
As to CCGCCUAACACUGCCAAUGCCGGUCCCAAGCCCGGAUAAAAGUGGAAGGGGCCG, the self-cleavage stood at 0.06.

CCGCCUAACACUGCCAAUGCCGGUCCCAAGCCCGGAUAAAAGUGGAAGGGGCAG: the self-cleavage was determined as 0.13.

As for CCGCCUAACACUGCCAAUGCCGGUCCCAAGCCCGGAUAAAAGUGGAAGGGGCUG, the self-cleavage came out at 0.08.

Turning to CCGCCUAACACUGCCAAUGCCGGUCCCAAGCCCGGAUAAAAGUGGUGCGGGCGG, the self-cleavage worked out at 0.04.

In the case of CCGCCUAACACUGCCAAUGCCGGUCCCAAGCCCGGAUAAAAGUGGUGUGGGCGG, the self-cleavage is 0.03.

For the variant CCGCCUAACACUGCCAAUGCCGGUCCCAAGCCCGGAUAAAAGUGGUGAGGGCGG, the self-cleavage turned out to be 0.03.

As for CCGCCUAACACUGCCAAUGCCGGUCCCAAGCCCGGAUAAAAGUGGACCGGGCGG, the self-cleavage is 0.05.

As to CCGCCUAACACUGCCAAUGCCGGUCCCAAGCCCGGAUAAAAGUGGACAGGGCGG, the self-cleavage came out at 0.04.

As for CCGCCUAACACUGCCAAUGCCGGUCCCAAGCCCGGAUAAAAGUGGAAGGGUCGG, the self-cleavage came to 0.09.

Regarding CCGCCUAACACUGCCAAUGCCGGUCCCAAGCCCGGAUAAAAGUGGAAGGGCCGG, the self-cleavage is 0.05.

As to CCGCCUAACACUGCCAAUGCCGGUCCCAAGCCCGGAUAAAAGUGGAAGGGACGG, the self-cleavage was 0.12.

In the case of CCGCCUAACACUGCCAAUGCCGGUCCCAAGCCCGGAUAAAAGCGGUGGGGGCGG, the self-cleavage turned out to be 0.06.

Turning to CCGCCUAACACUGCCAAUGCCGGUCCCAAGCCCGGAUAAAAGGGGUGGGGGCGG, the self-cleavage worked out at 0.07.

As for CCGCCUAACACUGCCAAUGCCGGUCCCAAGCCCGGAUAAAAGAGGUGGGGGCGG, the self-cleavage amounted to 0.08.

CCGCCUAACACUGCCAAUGCCGGUCCCAAGCCCGGAUAAAAGUGGUGGGGGCGU: the self-cleavage came out at 0.17.

Take CCGCCUAACACUGCCAAUGCCGGUCCCAAGCCCGGAUAAAAGUGGUGGGGGCGA: the self-cleavage turned out to be 0.08.

With CCGCCUAACACUGCCAAUGCCGGUCCCAAGCCCGGAUAAAAGUGGUGGGGGCGC, the self-cleavage amounted to 0.08.

As for CCGCCUAACACGGCCAAUGCCGGUCCCAAGCCCGGAUAAAAGUGGUGGGGGCGG, the self-cleavage is 0.07.

As for CCGCCUAACACAGCCAAUGCCGGUCCCAAGCCCGGAUAAAAGUGGUGGGGGCGG, the self-cleavage turned out to be 0.07.

As for CCGCCUAACACCGCCAAUGCCGGUCCCAAGCCCGGAUAAAAGUGGUGGGGGCGG, the self-cleavage was 0.06.

With CCGCCUAACACUGCCAAUGCCGGUCCCAAGCCCGGAUAAAAGUGGAAGGGGCGG, the self-cleavage was 0.51.

In the case of CCGCCUAACACUGCCAAUGCCGGUCCCAAGCCCGGAUAAAAGUGGACGGGGCGG, the self-cleavage came out at 0.17.

For the variant CCGCCUAACACAGCCAAUGCCGGUCCCAAGCCCGGAUAAAAGUGGAAGGGGCGG, the self-cleavage was 0.08.

In the case of CCGCCUAACACGGCCAAUGCCGGUCCCAAGCCCGGAUAAAAGUGGAAGGGGCGG, the self-cleavage was determined as 0.06.

In the case of CCGCCUAACACCGCCAAUGCCGGUCCCAAGCCCGGAUAAAAGUGGAAGGGGCGG, the self-cleavage was found to be 0.07.

CCGCCUAACACUGCCAAUGCCGGGCCCAAGCCCGGAUAAAAGUGGAAGGGGCGG: the self-cleavage turned out to be 0.02.

As for CCGCCUAACACUGCCAAUGCCGGACCCAAGCCCGGAUAAAAGUGGAAGGGGCGG, the self-cleavage worked out at 0.04.

For CCGCCUAACACUGCCAAUGCCGGCCCCAAGCCCGGAUAAAAGUGGAAGGGGCGG, the self-cleavage amounted to 0.04.

For CCGCCUAACACUGCCAAUGCCGGUCCCAAGCCCGGAGAAAAGUGGUGGGGGCGG, the self-cleavage came out at 0.11.

Turning to CCGCCUAACACUGCCAAUGCCGGUCCCAAGCCCGGACAAAAGUGGUGGGGGCGG, the self-cleavage was found to be 0.09.

CCGCCUAACACUGCCAAUGCCGGUCCCAAGCCCGGAAAAAAGUGGUGGGGGCGG: the self-cleavage came to 0.05.

For CCGCCUAACACUGCCAAUGCCGGUCCCAAGCCCGGAUAAAACUGGUGGGGGCGG, the self-cleavage stood at 0.06.

In the case of CCGCCUAACACUGCCAAUGCCGGUCCCAAGCCCGGAUAAAAUUGGUGGGGGCGG, the self-cleavage worked out at 0.03.

For CCGCCUAACACUGCCAAUGCCGGUCCCAAGCCCGGAUAAAAAUGGUGGGGGCGG, the self-cleavage stood at 0.08.

For CCGCCUAACACUGCCAAUGCCGGUCCCAAGCCCGGAUAAAAGUGGUUGGGGCGG, the self-cleavage was found to be 0.05.

Turning to CCGCCUAACACUGCCAAUGCCGGUCCCAAGCCCGGAUAAAAGUGGUCGGGGCGG, the self-cleavage is 0.04.

As to CCGCCUAACACUGCCAAUGCCGGUCCCAAGCCCGGAUAAAAGUGGUAGGGGCGG, the self-cleavage is 0.06.

On to CCGCCUAACACUGCCAAUGCCGGUCCCAAGCCCGGAUAAAAGUGGAAAGGGCGG, for which the self-cleavage turned out to be 0.08.

With CCGCCUAACACUGCCAAUGCCGGUCCCAAGCCCGGAUAAAAGUGGAAUGGGCGG, the self-cleavage amounted to 0.04.

CCGCCUAACACUGCCAAUGCCGGUCCCAAGCCCGGAUAAAAGUGGAACGGGCGG: the self-cleavage was 0.04.

Take CCGCCUAACACUGCCAAAGCCGGUCCCAAGCCCGGAUAAAAGUGGUGGGGGCGG: the self-cleavage was 0.05.

On to CCGCCUAACACUGCCAAGGCCGGUCCCAAGCCCGGAUAAAAGUGGUGGGGGCGG, for which the self-cleavage worked out at 0.09.

In the case of CCGCCUAACACUGCCAACGCCGGUCCCAAGCCCGGAUAAAAGUGGUGGGGGCGG, the self-cleavage was determined as 0.08.

Regarding CCGCCUAACACUGCCAACGCCGGUCCCAAGCCCGGAUAAAAGUGGAAGGGGCGG, the self-cleavage was found to be 0.22.

As for CCGCCUAACACUGCCAAAGCCGGUCCCAAGCCCGGAUAAAAGUGGAAGGGGCGG, the self-cleavage is 0.33.

Consider CCGCCUAACACUGCCAAGGCCGGUCCCAAGCCCGGAUAAAAGUGGAAGGGGCGG, for which the self-cleavage is 0.56.

For the variant CCGCCUAACACUGCCAAUGCCGGUCCCAAGCCCGGAUAAAAGUGGUGGAGGCGG, the self-cleavage came to 0.04.

Turning to CCGCCUAACACUGCCAAUGCCGGUCCCAAGCCCGGAUAAAAGUGGUGGCGGCGG, the self-cleavage is 0.04.
